Most compounds without a hit are left out; they make up all but 2.5% or so of the library.
TRPC4 block = inhibitors of mouse TRPC4 channel. B-score at 10 µM. HEK293 TRPC4beta/mu-opioid, DAMGO-evoked Fluo4 calcium flux; hits give low values. Q9QUQ5. AID 2247. 300,000 compounds, 0.39% hits;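 active = B-score over 3 SD under the library average, no early fluorescence shift, positive overall ratio signal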
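test system = HEK293 cells with stable TRPC4beta plus mu-opioid receptor expression | detection = Fluo4 Ca2+ flux fluorescence | read-out = integrated fluorescence ratio relative to baseline, converted to per-well B score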
TRPC4 potent = allosteric potentiators of mouse TRPC4 channel; Q9QUQ5; 310,000 compounds, 0.42% hits; AID 2227; B-score at 10 µM; HEK293 TRPC4beta/mu-opioid, DAMGO EC20, Fluo-4 Ca2+ flux; hits give high values;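 active = B-score of calcium response area above 5 SD of library B-scores, with initial fluorescence ratio within 5 SD of library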
TRPC6 inhibitor = mouse TRPC6 channel inhibition | B-score at 10 µM | Q61143 | HEK293-TRPC6, membrane potential dye, ACh-evoked depolarization; hits give low values | 310,000 compounds, 1.1% hits;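 active = B-score under library mean minus 3 SD, initial fluorescence not abnormally high, positive integrated signal ratio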;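 also: B-score derived from integrated fluorescence ratio over the kinetic read; more negative B-score means stronger inhibition of depolarization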
Target sequence (Q61143 whole entry, looked up): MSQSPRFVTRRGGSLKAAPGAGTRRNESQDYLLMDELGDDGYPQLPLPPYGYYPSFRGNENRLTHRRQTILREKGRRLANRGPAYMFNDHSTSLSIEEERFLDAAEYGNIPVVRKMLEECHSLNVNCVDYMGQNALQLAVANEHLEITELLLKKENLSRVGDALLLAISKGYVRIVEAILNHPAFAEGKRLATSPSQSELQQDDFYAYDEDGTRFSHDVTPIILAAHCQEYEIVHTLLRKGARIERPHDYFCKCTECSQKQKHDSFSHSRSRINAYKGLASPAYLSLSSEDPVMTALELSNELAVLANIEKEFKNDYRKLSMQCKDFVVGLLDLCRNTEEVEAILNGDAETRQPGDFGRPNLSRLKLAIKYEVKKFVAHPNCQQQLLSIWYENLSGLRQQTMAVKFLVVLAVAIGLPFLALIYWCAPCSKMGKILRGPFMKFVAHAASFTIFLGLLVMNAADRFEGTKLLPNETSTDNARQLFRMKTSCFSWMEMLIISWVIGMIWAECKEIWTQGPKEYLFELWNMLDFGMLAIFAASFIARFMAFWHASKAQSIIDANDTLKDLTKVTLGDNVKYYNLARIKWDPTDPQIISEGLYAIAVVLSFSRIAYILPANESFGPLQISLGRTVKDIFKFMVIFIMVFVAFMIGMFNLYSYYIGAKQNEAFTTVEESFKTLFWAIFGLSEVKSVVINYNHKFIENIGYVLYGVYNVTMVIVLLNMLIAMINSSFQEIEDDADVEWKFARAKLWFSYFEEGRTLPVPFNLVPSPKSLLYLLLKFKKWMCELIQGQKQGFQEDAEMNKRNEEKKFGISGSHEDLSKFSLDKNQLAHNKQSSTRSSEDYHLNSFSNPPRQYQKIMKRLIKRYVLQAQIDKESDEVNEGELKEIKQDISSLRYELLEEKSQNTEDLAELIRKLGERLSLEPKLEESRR
Pemphigus Ab inh = inhibitors of pemphigus antibody binding to human desmoglein-3; P32926; DSG3-coupled beads, scFv-anti-DSG3-GFP binding, flow cytometry; hits give low values; binding (percent of control), % at 10 µM; 310,000 compounds, 0.48% hits; AID 588358;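 active = binding more than 3 SD below its plate's average and above zero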;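 also: hits lower antibody fragment binding to DSG3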
TRPC6 activator = activators of mouse TRPC6 channel | AID 2550 | Q61143 | HEK293-TRPC6 membrane potential dye fluorescence; hits give high values | B-score at 10 µM | 310,000 compounds, 0.13% hits;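 active = B-score of the integrated fluorescence ratio above library mean plus 3 SD, and starting fluorescence ratio within library mean plus 5 SD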;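 also: higher score means more depolarization so channel activation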
TRPC4 agonist = activators of mouse TRPC4 channel; Q9QUQ5; HEK293 TRPC4beta/mu-opioid, Fluo4 calcium fluorescence; hits give high values; B-score at 10 µM; 310,000 compounds, 0.49% hits;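 active = B-score above 5 SD of library B-scores, and initial fluorescence ratio not above library mean plus 5 SD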;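 also: positive B-score marks a calcium rise read as TRPC4 activation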
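System: HEK293 cells stably co-expressing mouse TRPC4beta and mu-opioid receptor; Schedule: Fluo4 dye loading 45 min at room temperature, 110 s recording; Detection: Fluo4 fluorescence, kinetic; Evaluation: B-scored integrated calcium fluorescence ratio; Controls: buffer (low) and maximal DAMGO (high).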
TRPC4 spec 2 = mouse TRPC4 off-target activity of TRPC6 inhibitors, second screen; AID 2776; 920 compounds, 42% hits; shares compounds with TRPC6 inhibitor; inhibition, % at 10 µM; HEK293 TRPC4/MOR, membrane potential dye fluorescence; channel activated by saturating DAMGO dose;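 active = compounds whose fluorescence signal differed from control wells by over 3 SD, either direction, in both duplicate plates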
TRPC4 spec = tests whether TRPC6 inhibitors also affect mouse TRPC4; shares compounds with TRPC6 inhibitor; HEK293 TRPC4/mu-opioid, membrane potential fluorescence; activity change, negative = inhibition, % at 10 µM; 920 compounds, 61% hits;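 active = rise or fall in signal beyond 3 SD of buffer-only wells in both replicate plates, either sign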;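 also: integrated kinetic ratio of fluorescence range over baseline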
HEK293 MPD ctr 2-1 = second check of TRPC6 inhibitor effects in parental HEK293 cells; shares compounds with TRPC6 inhibitor; parental HEK293 membrane potential dye fluorescence; maximal acetylcholine challenge after compound addition; signal change vs control, % at 10 µM; 920 compounds, 31% hits; AID 2779;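 active = membrane potential signal moving either way by over 3 SD of the maximum-effect control, in both duplicate plates, meaning non-specific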
HEK293 MPD ctr-1 = checks TRPC6 inhibitor effects in parental HEK293 cells | 920 compounds, 60% hits | membrane potential signal change, % at 10 µM | shares compounds with TRPC6 inhibitor | parental HEK293 membrane potential dye fluorescence;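 active = membrane potential signal shifting up or down by more than 3 SD of buffer-only wells, on both duplicate plates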
HEK293 MPD ctr-2 = checks TRPC6 modulator effects in parental HEK293 cells; shares compounds with TRPC6 inhibitor; membrane potential dye fluorescence; membrane potential signal change, % at 10 µM; 2,400 compounds, 51% hits;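 active = membrane potential signal moves up or down beyond 5 SD from buffer-only wells, on both duplicate plates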
HEK293 MPD ctr 2-2 = parental HEK293 nonspecific activity of TRPC6 modulators, second screen; shares compounds with TRPC6 inhibitor; membrane potential dye fluorescence; after compound, maximal acetylcholine stimulation; inhibition, % at 10 µM; 2,400 compounds, 14% hits; AID 488926;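 active = membrane potential signal drops by more than 5 SD from the mean control signal, in both duplicate plates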
TRPC4 ctr mod = selectivity of TRPC6 modulators against mouse TRPC4. percent change from control (negative = decrease, positive = increase), % at 10 µM. 2,400 compounds, 69% hits. HEK293 TRPC4/mu-opioid, membrane potential fluorescence. shares compounds with TRPC6 inhibitor;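 active = membrane potential signal moved up or down beyond 5 SD of buffer control wells, in both duplicate plates, actives on both sides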
TRPC4/MOR inh 2 = second check of whether TRPC6 modulators also affect mouse TRPC4; shares compounds with TRPC6 inhibitor; 2,400 compounds, 55% hits; HEK293 TRPC4/mu-opioid, membrane potential dye fluorescence; stimulated with maximal-effect DAMGO; inhibition, % at 10 µM; AID 488928;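 active = drop in membrane potential signal beyond 5 SD of the control wells in both duplicate plates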;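 also: TRPC4 counter screen for TRPC6 hits run under conditions tuned for TRPC6 not TRPC4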
TRPC6 inh conf = mouse TRPC6 inhibitor confirmation | 3,300 compounds, 43% hits | HEK293-TRPC6, membrane potential dye, ACh-evoked depolarization | inhibition, % at 10 µM | shares compounds with TRPC6 inhibitor;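 active = fluorescence ratio falls more than 5 SD below the full-stimulation control mean, in both duplicate runs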;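 also: integrated fluorescence ratio of peak minus minimum over baseline after agonist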
TRPC6 act conf = mouse TRPC6 activator confirmation. HEK293-TRPC6 membrane potential dye fluorescence, FDSS. shares compounds with TRPC6 inhibitor. activation, % at 10 µM. 2,800 compounds, 11% hits;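 active = ratio signal rise beyond 5 SD above unstimulated control wells' mean, seen in both duplicate runs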
A number is an active result; n = inactive; u = inconclusive; x = no result shown; + = active, no number.

SMILES | TRPC4 block | TRPC4 potent | TRPC6 inhibitor | Pemphigus Ab inh | TRPC6 activator | TRPC4 agonist | HEK293 MPD ctr-2 | HEK293 MPD ctr 2-2 | TRPC4 ctr mod | TRPC4/MOR inh 2 | TRPC6 inh conf | TRPC6 act conf | others
CCC(C)(C)NC(=O)C(c1ccc(C)o1)N(Cc1cccs1)C(=O)Cn1nnc2ccccc21 (configuration not stated) | n | n | n | n | 15 | n | 342% | n | 80% | n | n | 99%
CC1CCCN(C(=O)c2ccc3c(c2NCCO)C(=O)c2ccccc2C3=O)C1 (configuration not stated) | n | n | -5.9 | u | n | n | -235% | n | -36% | 68% | 49% | n
COC(=O)c1cccc(NC(=O)c2cccnc2C(=O)O)c1C | n | n | n | n | n | n | x | x | x | x | x | x
CSc1nc(SCC(N)=O)c2c3c(sc2n1)CN(C)CC3 | n | n | -10.8 | n | n | n | -210.5% | 68.0% | -38.5% | 47.0% | n | n
Cc1ccc(NC(=O)CSc2nc3ccccc3c(=O)n2CCCN2CCCCC2)cc1C | n | n | -7.9 | n | n | n | x | x | x | x | n | n | TRPC4 spec 2=33%;TRPC4 spec=5.6%;HEK293 MPD ctr 2-1=219%;HEK293 MPD ctr-1=9.0%
Cc1ccc(-c2nc(C(=O)NCCCN3CCOCC3)cc3c2[nH]c2ccccc23)cc1 | n | n | -6.6 | n | n | n | x | x | x | x | n | n | TRPC4 spec 2=58%;TRPC4 spec=-16%;HEK293 MPD ctr 2-1=n;HEK293 MPD ctr-1=-166%
Cc1nc(C)c(-c2ccc(SCc3ccccc3F)nn2)s1 | n | n | n | n | n | n | x | x | x | x | x | x
N#Cc1ccc(C(=O)Nc2ccc([N+](=O)[O-])cc2)c(F)c1 | n | n | n | n | n | n | x | x | x | x | x | x
COc1ccc(/C=C(/C(=O)c2ccc(Cl)cc2Cl)n2cncn2)cc1 | n | n | n | n | n | n | x | x | x | x | x | x
Cc1nc2cc(NC(=O)N3CC4(C)CC3CC(C)(C)C4)ccc2n1C (configuration not stated) | n | n | -6.1 | n | n | n | n | n | n | n | n | n
N#Cc1c2c(c(NCCCN3CCOCC3)n3c1nc1ccccc13)CCC2 | n | n | -6 | n | n | n | -173% | 70% | -36% | 52% | 46% | n
Nc1nc(N2CCN(c3ccccn3)CC2)nc2ccccc12 | n | n | -6.87 | n | n | n | x | x | x | x | 61.6% | n | TRPC4 spec 2=49.0%;TRPC4 spec=-18.8%;HEK293 MPD ctr 2-1=n;HEK293 MPD ctr-1=-232.5%
COCC(C)N1CCC(n2nccc2NC(=O)CCCc2ccccc2)CC1 (configuration not stated) | n | n | n | n | n | n | x | x | x | x | x | x
Cc1ccc(OCCCCN2CCC(C)CC2)c(Br)c1 | n | n | n | n | n | n | x | x | x | x | x | x
CC(C)(C)N(Cc1ccccc1)C(=O)c1ccc(Cl)cc1[N+](=O)[O-] | n | n | -6.5 | n | n | n | n | n | n | n | n | n
CC(C)CC[n+]1ccccc1/C=C/c1ccc(N(C)C)cc1 | n | n | -5.8 | n | n | 66 | 719% | 113% | 115% | n | 68% | x
Cc1ccc(O)c(CNCCNCc2cc(C)ccc2O)c1 | n | n | -6.4 | n | n | n | 161% | n | 16% | 82% | 44% | x
COc1cc(/C=N/NC(=O)c2ccc(Cl)c(S(N)(=O)=O)c2)ccc1OCC(N)=O | n | n | n | n | n | n | x | x | x | x | x | x
O=[N+]([O-])c1cccc(/C=N/NC2=NCCCCC2)c1 | n | n | -5.1 | n | n | n | -80% | n | -15% | 39% | n | n
COc1cccc(CSc2ccc(S(=O)(=O)N3CCOCC3)cc2C(=O)NCC2CCCO2)c1OC (configuration not stated) | n | n | n | n | n | n | x | x | x | x | x | x
CC1(C)C2CCC(C2)C1(C)NC(=O)CNCC1CCCCC1 (configuration not stated) | n | n | n | n | n | n | x | x | x | x | x | x
COc1ccc(S(=O)(=O)Nc2noc3ccccc23)cc1 | n | n | -6.7 | n | n | n | x | x | x | x | n | n | TRPC4 spec 2=n;TRPC4 spec=n;HEK293 MPD ctr 2-1=n;HEK293 MPD ctr-1=n
COC(=O)C1=NN(C(=O)c2cccc(Br)c2)C(O)(c2ccc(Cl)cc2)C1 (configuration not stated) | n | n | n | n | 30 | 100 | 457% | n | 94% | n | x | 326%
Cc1c(N2C(=O)/C(=C3/C(=O)N(C)c4ccccc43)SC2=S)c(=O)n(-c2ccccc2)n1C | n | n | n | n | n | n | x | x | x | x | x | x
CCN(CC)CCNC(=O)c1ccc(NC(=O)c2ccc3c(c2)CCC3)cc1 | n | n | -9.48 | n | 11.6 | n | 217.0% | n | 29.0% | n | 69.0% | 160.0%
CCn1c(SCC(N)=O)nc2sc3c(c2c1=O)CCN(C)C3 | n | n | -5.95 | n | n | n | -203.0% | n | -36.5% | 36.0% | 44.5% | n
Cc1cccc(C(=O)N[C@@H]2c3ccccc3C[C@@H]2O)n1 | n | n | n | n | n | n | x | x | x | x | x | x
CC(=O)Nc1sc(/C(C#N)=C/c2ccc(Cl)c(Cl)c2)nc1-c1ccc(C)cc1 | n | n | n | n | 13 | n | 254% | n | 46% | n | n | 76%
COc1ccc(NC(=S)N2CCCN(Cc3cccc(Cl)c3)C2)cc1 | n | n | n | n | n | n | x | x | x | x | x | x

Assay outcomes deposited in PubChem BioAssay by several laboratories.
